Active and inactive are the calls of the source. No cut-off for these calls is given here.
Columns and labels:
[1] = biological target: T1, von Hippel-Lindau disease tumor suppressor/Histone deacetylase 2 (Homo sapiens) (UniProt Q92769+P40337); assay: Protac activity at VHL/HDAC2 in human HCT-116 cells assessed as induction of HDAC2 degradation at 1 to 10 uM incubated for 24 hrs by Western blot analysis; format: cell-based; details: dose 1-10 µM
Procedure, shortened: (§1)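 HCT116 cells (37 °C, 5% CO₂) seeded for 24 h, then given DMSO or PROTAC (0.01–10 μM) in fresh medium for 2–48 h. Lysates made in Tris/NaCl/NP-40/Triton X-100 buffer with protease inhibitor; histones acid-extracted with 0.4 N H₂SO₄. 30 μg protein or 10 μL histone extract per lane run on 4–12% bis-Tris gels. Quantitative western blotting used IR-dye secondaries and band densitometry, referenced to DMSO; two independent biological replicates.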

[2] = biological target: T2, von Hippel-Lindau disease tumor suppressor/Histone deacetylase 1 (Homo sapiens, UniProt Q13547+P40337); assay: Protac activity at VHL/HDAC1 in human HCT-116 cells assessed as induction of HDAC1 degradation at 1 to 10 uM incubated for 24 hrs by Western blot analysis; format: cell-based; details: dose 1-10 µM; procedure, shortened: as §1
Target sequence in this assay (P40337 whole entry, looked up): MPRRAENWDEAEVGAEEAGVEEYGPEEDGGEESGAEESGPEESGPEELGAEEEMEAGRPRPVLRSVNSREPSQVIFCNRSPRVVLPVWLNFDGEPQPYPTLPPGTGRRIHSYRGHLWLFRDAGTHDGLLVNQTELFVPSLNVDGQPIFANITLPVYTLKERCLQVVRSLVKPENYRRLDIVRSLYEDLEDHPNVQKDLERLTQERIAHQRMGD
Target sequence in this assay (Q13547 whole entry, looked up): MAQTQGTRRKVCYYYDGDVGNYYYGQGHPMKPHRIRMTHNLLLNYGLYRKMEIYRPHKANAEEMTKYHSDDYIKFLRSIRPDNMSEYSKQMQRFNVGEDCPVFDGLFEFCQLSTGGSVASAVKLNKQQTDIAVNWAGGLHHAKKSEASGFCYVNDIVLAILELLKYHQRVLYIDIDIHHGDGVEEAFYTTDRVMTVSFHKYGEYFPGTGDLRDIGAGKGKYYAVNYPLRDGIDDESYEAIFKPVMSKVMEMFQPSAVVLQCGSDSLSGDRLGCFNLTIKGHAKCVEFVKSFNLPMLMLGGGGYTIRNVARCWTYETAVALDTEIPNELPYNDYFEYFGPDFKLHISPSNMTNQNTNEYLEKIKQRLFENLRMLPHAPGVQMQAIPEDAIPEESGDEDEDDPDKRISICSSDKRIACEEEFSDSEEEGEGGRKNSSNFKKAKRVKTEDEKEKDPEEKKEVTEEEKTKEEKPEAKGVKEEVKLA

[3] = biological target: T3, von Hippel-Lindau disease tumor suppressor/Histone deacetylase 3 (Homo sapiens, UniProt O15379+P40337); assay: Protac activity at VHL/HDAC3 in human HCT-116 cells assessed as induction of HDAC3 degradation at 10 uM incubated for 24 hrs by Western blot analysis; format: cell-based; procedure, shortened: as §1
Target sequence in this assay (O15379 whole entry, looked up): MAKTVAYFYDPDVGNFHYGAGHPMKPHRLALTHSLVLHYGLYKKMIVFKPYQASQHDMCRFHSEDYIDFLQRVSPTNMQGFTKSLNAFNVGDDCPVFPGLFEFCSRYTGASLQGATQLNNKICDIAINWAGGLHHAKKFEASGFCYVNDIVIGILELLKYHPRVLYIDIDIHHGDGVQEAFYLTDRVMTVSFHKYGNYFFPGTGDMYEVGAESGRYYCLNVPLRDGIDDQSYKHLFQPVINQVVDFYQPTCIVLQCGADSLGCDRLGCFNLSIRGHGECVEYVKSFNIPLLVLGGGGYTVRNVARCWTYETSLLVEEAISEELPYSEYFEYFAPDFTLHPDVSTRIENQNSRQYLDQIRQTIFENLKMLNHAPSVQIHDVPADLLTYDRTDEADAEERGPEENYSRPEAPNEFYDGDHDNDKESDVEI
Target sequence in this assay (P40337 whole entry, looked up): as the sequence (P40337 whole entry, looked up) above

[4] = Inhibition of HDAC2-CoREST-LSD1 (unknown origin) using Boc- (Ac)Lys-AMC as substrate preincubated for 1 hr followed by substrate addition and measured after 1 hr by fluorescent assay; set-up: species or system Homo sapiens
HCT-116 [5] = assay: Cytotoxicity against human HCT-116 cells assessed as reduction in cell viability measured after 48 hrs by cell-titer glo assay; format: functional, cell-based
[6] = Inhibition of HDAC1-CoREST-LSD1 (unknown origin) using Boc- (Ac)Lys-AMC as substrate preincubated for 1 hr followed by substrate addition and measured after 1 hr by fluorescent assay; set-up: species or system Homo sapiens
[7] = biological target: T3, von Hippel-Lindau disease tumor suppressor/Histone deacetylase 3; assay: Protac activity at VHL/HDAC3 in human HCT-116 cells assessed as induction of HDAC3 degradation incubated for 24 hrs by Western blot analysis; format: cell-based
Target sequence in this assay (O15379 whole entry): as the sequence (O15379 whole entry, looked up) above
Target sequence in this assay (P40337 whole entry): as the sequence (P40337 whole entry, looked up) above

[8] = Inhibition of HDAC3-SMRT (unknown origin) using Boc- (Ac)Lys-AMC as substrate preincubated for 1 hr followed by substrate addition and measured after 1 hr by fluorescent assay; set-up: species or system Homo sapiens
[9] = biological target: T2, von Hippel-Lindau disease tumor suppressor/Histone deacetylase 1; assay: Protac activity at VHL/HDAC1 in human HCT-116 cells assessed as induction of HDAC1 degradation incubated for 24 hrs by Western blot analysis; format: cell-based
Target sequence in this assay (Q13547 whole entry): as the sequence (Q13547 whole entry, looked up) above
Target sequence in this assay (P40337 whole entry): as the sequence (P40337 whole entry, looked up) above

[10] = biological target: T1, von Hippel-Lindau disease tumor suppressor/Histone deacetylase 2 (Homo sapiens); assay: Protac activity at VHL/HDAC2 in human HCT-116 cells assessed as induction of HDAC2 degradation at 10 uM measured after 4 hrs by Western blot analysis; format: cell-based; procedure, shortened: as §1
[11] = biological target: T3, von Hippel-Lindau disease tumor suppressor/Histone deacetylase 3; assay: Protac activity at VHL/HDAC3 in human HCT-116 cells assessed as induction of HDAC3 degradation at 1 uM measured after 4 hrs by Western blot analysis; format: cell-based; procedure, shortened: as §1
Target sequence in this assay (O15379 whole entry, looked up): as the sequence (O15379 whole entry, looked up) above
Target sequence in this assay (P40337 whole entry, looked up): as the sequence (P40337 whole entry, looked up) above

HCT-116 [12] = assay: Induction of apoptosis in HCT-116 cells assessed as accumulation of cells in Sub-G1 phase at 10 uM measured after 48 hrs by flow cytometry analysis; details: Homo sapiens
[13] = biological target: T2, von Hippel-Lindau disease tumor suppressor/Histone deacetylase 1; assay: Protac activity at VHL/HDAC1 in human HCT-116 cells assessed as fold increase in H3K56ac at 10 uM measured after 8 hrs by Western blot analysis relative to control; format: cell-based; procedure, shortened: as §1
Target sequence in this assay (P40337 whole entry, looked up): as above
Target sequence in this assay (Q13547 whole entry, looked up): as the sequence (Q13547 whole entry, looked up) above

[14] = biological target: T3, von Hippel-Lindau disease tumor suppressor/Histone deacetylase 3; assay: Protac activity at VHL/HDAC3 in human HCT-116 cells assessed as induction of HDAC3 degradation at 10 uM measured after 36 to 48 hrs by Western blot analysis; format: cell-based; details: time 36-48 hrs; procedure, shortened: as §1
Target sequence in this assay (O15379 whole entry, looked up): as the sequence (O15379 whole entry, looked up) above
Target sequence in this assay (P40337 whole entry, looked up): as the sequence (P40337 whole entry, looked up) above

[15] = biological target: T2, von Hippel-Lindau disease tumor suppressor/Histone deacetylase 1; assay: Protac activity at VHL/HDAC1 in human HCT-116 cells assessed as induction of HDAC1 degradation at 10 uM measured after 4 hrs by Western blot analysis; format: cell-based; procedure, shortened: as §1
Target sequence in this assay (P40337 whole entry, looked up): as above
Target sequence in this assay (Q13547 whole entry, looked up): as the sequence (Q13547 whole entry, looked up) above

[16] = biological target: T2, von Hippel-Lindau disease tumor suppressor/Histone deacetylase 1; assay: Protac activity at VHL/HDAC1 in human HCT-116 cells assessed as reduction in LSD1 level measured after 48 hrs by Western blot analysis; set-up: scale not given: the % may be the effect or the level left
Target sequence in this assay (P40337 whole entry, looked up): as the sequence (P40337 whole entry, looked up) above
Target sequence in this assay (Q13547 whole entry, looked up): as the sequence (Q13547 whole entry, looked up) above

[17] = biological target: T1, von Hippel-Lindau disease tumor suppressor/Histone deacetylase 2 (Homo sapiens); assay: Protac activity at VHL/HDAC2 in human HCT-116 cells assessed as induction of HDAC2 degradation at 1 uM measured upto 48 hrs by Western blot analysis; format: cell-based; details: time hrs <=48; procedure, shortened: as §1
[18] = biological target: T2, von Hippel-Lindau disease tumor suppressor/Histone deacetylase 1; assay: Protac activity at VHL/HDAC1 in human HCT-116 cells assessed as induction of HDAC1 degradation at 1 uM measured upto 48 hrs by Western blot analysis; format: cell-based; details: time hrs <=48; procedure, shortened: as §1
Target sequence in this assay (P40337 whole entry, looked up): as the sequence (P40337 whole entry, looked up) above
Target sequence in this assay (Q13547 whole entry, looked up): as the sequence (Q13547 whole entry, looked up) above

[19] = biological target: T1, von Hippel-Lindau disease tumor suppressor/Histone deacetylase 2 (Homo sapiens); assay: Protac activity at VHL/HDAC2 in human HCT-116 cells assessed as fold increase in H3K56ac at 10 uM measured after 8 hrs by Western blot analysis relative to control; format: cell-based; procedure, shortened: as §1
[20] = biological target: T3, von Hippel-Lindau disease tumor suppressor/Histone deacetylase 3; assay: Protac activity at VHL/HDAC3 in human HCT-116 cells assessed as induction of HDAC3 degradation at 1 uM measured after 15 hrs by Western blot analysis; format: cell-based; procedure, shortened: as §1
Target sequence in this assay (O15379 whole entry, looked up): as the sequence (O15379 whole entry, looked up) above
Target sequence in this assay (P40337 whole entry, looked up): as the sequence (P40337 whole entry, looked up) above

[21] = biological target: T3, von Hippel-Lindau disease tumor suppressor/Histone deacetylase 3; assay: Protac activity at VHL/HDAC3 in human HCT-116 cells assessed as induction of HDAC3 degradation at 10 uM measured upto 24 hrs by Western blot analysis; format: cell-based; details: time hrs <=24; procedure, shortened: as §1
Target sequence in this assay (O15379 whole entry, looked up): as the sequence (O15379 whole entry, looked up) above
Target sequence in this assay (P40337 whole entry, looked up): as the sequence (P40337 whole entry, looked up) above

[22] = biological target: T1, von Hippel-Lindau disease tumor suppressor/Histone deacetylase 2 (Homo sapiens); assay: Protac activity at VHL/HDAC2 in human HCT-116 cells assessed as reduction in LSD1 level measured after 48 hrs by Western blot analysis; set-up: scale not given: the % may be the effect or the level left
HCT-116 [23] = assay: Induction of apoptosis in human HCT-116 cells assessed as accumulation of cells in Sub-G1 phase at 10 uM measured after 24 hrs by flow cytometry analysis
[24] = biological target: T2, von Hippel-Lindau disease tumor suppressor/Histone deacetylase 1; assay: Protac activity at VHL/HDAC1 in human HCT-116 cells assessed as induction of HDAC1 degradation at 1 uM incubated for 24 hrs by Western blot analysis; format: cell-based; procedure, shortened: as §1
Target sequence in this assay (P40337 whole entry, looked up): as above
Target sequence in this assay (Q13547 whole entry, looked up): as the sequence (Q13547 whole entry, looked up) above

[25] = biological target: T3, von Hippel-Lindau disease tumor suppressor/Histone deacetylase 3; assay: Protac activity at VHL/HDAC3 in human HCT-116 cells assessed as induction of HDAC3 degradation at 1 to 10 uM incubated for 24 hrs by Western blot analysis; format: cell-based; details: dose 1-10 µM; procedure, shortened: as §1
Target sequence in this assay (O15379 whole entry, looked up): as the sequence (O15379 whole entry, looked up) above
Target sequence in this assay (P40337 whole entry, looked up): as the sequence (P40337 whole entry, looked up) above

T1 sequence (P40337 whole entry, looked up): as above
T1 sequence (Q92769 whole entry, looked up): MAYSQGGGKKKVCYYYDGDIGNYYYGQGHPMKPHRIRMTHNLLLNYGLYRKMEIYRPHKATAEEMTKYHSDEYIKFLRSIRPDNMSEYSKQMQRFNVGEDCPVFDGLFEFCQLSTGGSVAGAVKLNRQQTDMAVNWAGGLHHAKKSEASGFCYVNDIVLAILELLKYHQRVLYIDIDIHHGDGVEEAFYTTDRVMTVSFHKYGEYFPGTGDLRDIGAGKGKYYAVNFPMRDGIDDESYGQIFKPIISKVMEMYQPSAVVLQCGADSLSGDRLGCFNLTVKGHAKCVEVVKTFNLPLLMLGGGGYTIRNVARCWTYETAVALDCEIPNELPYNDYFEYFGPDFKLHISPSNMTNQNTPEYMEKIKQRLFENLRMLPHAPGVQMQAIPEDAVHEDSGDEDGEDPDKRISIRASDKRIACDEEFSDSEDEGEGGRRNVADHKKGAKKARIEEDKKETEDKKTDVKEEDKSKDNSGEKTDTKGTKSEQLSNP

Structure (SMILES) | Activity [1] | Activity [2] | Activity [25] | other results
Cc1ncsc1-c1ccc(CNC(=O)[C@@H]2C[C@@H](O)CN2C(=O)[C@@H](NC(=O)CCCCCCCCCCCCC(=O)Nc2ccc(C(=O)Nc3ccccc3N)cc2)C(C)(C)C)cc1 | Active | Active |  | 
Cc1ncsc1-c1ccc(CNC(=O)[C@@H]2C[C@@H](O)CN2C(=O)[C@@H](NC(=O)CCCCCCCCCCC(=O)Nc2ccc(C(=O)Nc3ccccc3N)cc2)C(C)(C)C)cc1 |  |  |  | Activity [3]: Active
CC(=O)NC(C(=O)N1C[C@H](O)C[C@H]1C(=O)NCc1ccc(-c2scnc2C)cc1OCCCCCCCCCCCC(=O)Nc1ccc(C(=O)Nc2ccccc2N)cc1)C(C)(C)C (single isomer, unassigned) |  |  |  | IC50 [4]: 3.46 µM; Activity (HCT-116 [5]): inactive; IC50 [6]: 1.51 µM; DC50 [7]: 1.38 µM; IC50 [8]: 3.81 µM; DC50 [9]: 3.51 µM
Cc1ncsc1-c1ccc(CNC(=O)[C@@H]2C[C@@H](O)CN2C(=O)[C@@H](NC(=O)COCCCCCCCCCOCC(=O)Nc2ccc(C(=O)Nc3ccccc3N)cc2)C(C)(C)C)cc1 |  |  |  | Activity [10]: Active; Activity [11]: Active; Activity (HCT-116 [12]): Active; fold change (FC) [13]: 2; Activity [14]: 50%; Activity [15]: Active; Activity [16]: 40%; Activity [17]: Active; Activity [18]: Active; fold change (FC) [19]: 2; Activity [20]: Active; Activity [21]: inactive; Activity [22]: 40%; Activity (HCT-116 [23]): Active; Activity [24]: Active
Cc1ncsc1-c1ccc(CNC(=O)[C@@H]2C[C@@H](O)CN2C(=O)[C@@H](NC(=O)CCCCCCCC(=O)Nc2ccc(C(=O)Nc3cc(-c4cccs4)ccc3N)cc2)C(C)(C)C)cc1 | inactive | inactive |  | 
CC(=O)NC(C(=O)N1C[C@H](O)C[C@H]1C(=O)NCc1ccc(-c2scnc2C)cc1OCCCCNC(=O)CCCCCCCC(=O)Nc1ccc(C(=O)Nc2ccccc2N)cc1)C(C)(C)C (single isomer, unassigned) |  | Active |  | 
Cc1ncsc1-c1ccc(CNC(=O)[C@@H]2C[C@@H](O)CN2C(=O)[C@@H](NC(=O)CCCCCCCC(=O)Nc2ccc(C(=O)Nc3ccccc3N)cc2)C(C)(C)C)cc1 | Active | Active | inactive | 
Cc1ncsc1-c1ccc(CNC(=O)[C@@H]2C[C@@H](O)CN2C(=O)[C@@H](NC(=O)COCCOCCOCC(=O)Nc2ccc(C(=O)Nc3cc(-c4cccs4)ccc3N)cc2)C(C)(C)C)cc1 | inactive | inactive |  | 
CC(=O)NC(C(=O)N1C[C@H](O)C[C@H]1C(=O)NCc1ccc(-c2scnc2C)cc1OCCCCNC(=O)CCCCC(=O)Nc1ccc(C(=O)Nc2ccccc2N)cc1)C(C)(C)C (single isomer, unassigned) |  | Active |  | 
Cc1ncsc1-c1ccc(CNC(=O)[C@@H]2C[C@@H](O)CN2C(=O)[C@@H](NC(=O)COCCOCCOCC(=O)Nc2ccc(C(=O)Nc3ccccc3N)cc2)C(C)(C)C)cc1 | inactive | inactive | inactive | 
Cc1ncsc1-c1ccc(CNC(=O)[C@@H]2C[C@@H](O)CN2C(=O)C(NC(=O)CCCCCCCCCCC(=O)Nc2ccc(C(=O)Nc3ccc(F)cc3N)cc2)C(C)(C)C)cc1 (single isomer, unassigned) |  |  | Active | 
Cc1ncsc1-c1ccc(CNC(=O)[C@@H]2C[C@@H](O)CN2C(=O)[C@@H](NC(=O)COCCOCC(=O)Nc2ccc(C(=O)Nc3ccccc3N)cc2)C(C)(C)C)cc1 | inactive | inactive | inactive | 
Cc1ncsc1-c1ccc(CNC(=O)[C@@H]2C[C@@H](O)CN2C(=O)[C@@H](NC(=O)COCCCCCCOCC(=O)Nc2ccc(C(=O)Nc3ccccc3N)cc2)C(C)(C)C)cc1 |  |  |  | Activity [24]: inactive
Cc1ncsc1-c1ccc(CNC(=O)[C@@H]2C[C@@H](O)CN2C(=O)C(NC(=O)COCCOCCOCC(=O)Nc2ccc(C(=O)Nc3ccc(F)cc3N)cc2)C(C)(C)C)cc1 (single isomer, unassigned) |  |  |  | Activity [3]: Active
Cc1ncsc1-c1ccc(CNC(=O)[C@@H]2C[C@@H](O)CN2C(=O)[C@@H](NC(=O)CCCCCCCCC(=O)Nc2ccc(C(=O)Nc3ccccc3N)cc2)C(C)(C)C)cc1 | Active | Active | inactive | 
Cc1ncsc1-c1ccc(CNC(=O)[C@@H]2C[C@@H](O)CN2C(=O)[C@@H](NC(=O)CCCCCCCCCCC(=O)Nc2ccc(C(=O)Nc3cc(-c4cccs4)ccc3N)cc2)C(C)(C)C)cc1 | inactive | inactive |  | 
Cc1ncsc1-c1ccc(CNC(=O)[C@@H]2CC(O)CN2C(=O)[C@@H](NC(=O)COCCOCCOCCOCC(=O)Nc2ccc(C(=O)Nc3ccccc3N)cc2)C(C)(C)C)cc1 (single isomer, unassigned) | inactive | inactive | inactive | 
Cc1ncsc1-c1ccc(CNC(=O)[C@@H]2C[C@@H](O)CN2C(=O)[C@@H](NC(=O)CCCN2CCN(CCCC(=O)Nc3ccc(C(=O)Nc4ccccc4N)cc3)CC2)C(C)(C)C)cc1 | inactive | inactive | inactive | 
Cc1ncsc1-c1ccc(CNC(=O)[C@@H]2C[C@@H](O)CN2C(=O)[C@@H](NC(=O)COCCCCCCCCCOCC(=O)Nc2ccc(C(=O)Nc3ccc(F)cc3N)cc2)C(C)(C)C)cc1 |  |  |  | Activity [24]: Active
Cc1ncsc1-c1ccc(CNC(=O)[C@@H]2C[C@@H](O)CN2C(=O)[C@@H](NC(=O)CCCCCCCCCC(=O)Nc2ccc(C(=O)Nc3ccccc3N)cc2)C(C)(C)C)cc1 | Active | Active | inactive | 
